Reference: ChEMBL document CHEMBL1124793, “Comparative reactivity of 1-carba-1-dethiacephalosporins with cephalosporins” (J Med Chem, 1990)
In brackets after ≈: the same amount, converted by molar mass.

Tested on: Escherichia coli
Assay: In vitro inhibitory activity against Escherichia coli EC14
Format: functional
Outline: (§1)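 Agar dilution: compounds were diluted in 0.1 M phosphate buffer, pH 7.0, and mixed at 50 °C into Mueller–Hinton agar with 1% Bacto-Supplement C. Fresh overnight cultures were diluted to about 1 × 10^4 cells/μL and spotted at 1 μL. Plates were incubated overnight at 35 °C in ambient air. MIC (μg/mL) was the lowest concentration preventing visible growth.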

MIC [µg/mL] | SMILES
0.008 (≈ 0.0219 µM) | CO/N=C(\C(=O)N[C@@H]1C(=O)N2C(C(=O)O)=CCC[C@H]12)c1csc(N)n1
128 (≈ 387 µM) | CC1=C(C(=O)O)N2C(=O)[C@@H](NC(=O)COc3ccccc3)[C@H]2CC1
0.015 (≈ 0.0391 µM) | CO/N=C(\C(=O)N[C@@H]1C(=O)N2C(C(=O)O)=CCS[C@H]12)c1csc(N)n1 [CEFTIZOXIME]
0.03 (≈ 0.0632 µM) | CO/N=C(\C(=O)N[C@@H]1C(=O)N2C(C(=O)[O-])=C(C[n+]3ccccc3)CS[C@H]12)c1csc(N)n1

Tested on: not listed separately
Assay: Pseudo-first-order rate constant at pH 10, micro=0.5, 35 degrees Centigrade
Format: ADME
Outline: (§2)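 Parent β-lactam loss followed by HPLC, starting at 3.9 × 10^-4–1 × 10^-3 M, at 35 °C and μ = 0.5. pH was held at 10 by a pH-stat adding NaOH. Pseudo-first-order rate constants were derived, with half-lives from these rates. Some runs were done at pH 11, and the constant was taken as 1/10 of the observed value, assuming proportionality to [OH].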

K [h⁻¹] | SMILES
0.0016 | CC1=C(C(=O)O)N2C(=O)[C@@H](NC(=O)COc3ccccc3)[C@H]2CC1

Tested on: Enterobacter cloacae
Assay: In vitro inhibitory activity against Enterobacter cloacae EB5
Format: functional
Outline: as §1

MIC [µg/mL] | SMILES
0.06 (≈ 0.164 µM) | CO/N=C(\C(=O)N[C@@H]1C(=O)N2C(C(=O)O)=CCC[C@H]12)c1csc(N)n1
128 (≈ 387 µM) | CC1=C(C(=O)O)N2C(=O)[C@@H](NC(=O)COc3ccccc3)[C@H]2CC1
0.06 (≈ 0.156 µM) | CO/N=C(\C(=O)N[C@@H]1C(=O)N2C(C(=O)O)=CCS[C@H]12)c1csc(N)n1 [CEFTIZOXIME]
0.06 (≈ 0.126 µM) | CO/N=C(\C(=O)N[C@@H]1C(=O)N2C(C(=O)[O-])=C(C[n+]3ccccc3)CS[C@H]12)c1csc(N)n1

Tested on: not listed separately
Assay: Pseudo-first-order rate constant at pH 10 and 35 degrees Centigrade
Format: ADME
Outline: as §2

K [h⁻¹] | SMILES
0.00565 | CO/N=C(\C(=O)N[C@@H]1C(=O)N2C(C(=O)O)=CCC[C@H]12)c1csc(N)n1
0.114 | CO/N=C(\C(=O)N[C@@H]1C(=O)N2C(C(=O)O)=CCS[C@H]12)c1csc(N)n1 [CEFTIZOXIME]
1.85 | CO/N=C(\C(=O)N[C@@H]1C(=O)N2C(C(=O)[O-])=C(C[n+]3ccccc3)CS[C@H]12)c1csc(N)n1

Tested on: not listed separately
Assay: Half-life is evaluated
Format: ADME
Outline: as §2

half-life [h] | SMILES
123 | CO/N=C(\C(=O)N[C@@H]1C(=O)N2C(C(=O)O)=CCC[C@H]12)c1csc(N)n1
433 | CC1=C(C(=O)O)N2C(=O)[C@@H](NC(=O)COc3ccccc3)[C@H]2CC1
6.08 | CO/N=C(\C(=O)N[C@@H]1C(=O)N2C(C(=O)O)=CCS[C@H]12)c1csc(N)n1 [CEFTIZOXIME]
0.375 | CO/N=C(\C(=O)N[C@@H]1C(=O)N2C(C(=O)[O-])=C(C[n+]3ccccc3)CS[C@H]12)c1csc(N)n1

Tested on: Haemophilus influenzae
Assay: In vitro inhibitory activity against Haemophilus influenza C.L
Format: functional
Outline: as §1

MIC [µg/mL] | SMILES
0.008 (≈ 0.0219 µM) | CO/N=C(\C(=O)N[C@@H]1C(=O)N2C(C(=O)O)=CCC[C@H]12)c1csc(N)n1
32 (≈ 96.9 µM) | CC1=C(C(=O)O)N2C(=O)[C@@H](NC(=O)COc3ccccc3)[C@H]2CC1
0.015 (≈ 0.0391 µM) | CO/N=C(\C(=O)N[C@@H]1C(=O)N2C(C(=O)O)=CCS[C@H]12)c1csc(N)n1 [CEFTIZOXIME]
0.06 (≈ 0.126 µM) | CO/N=C(\C(=O)N[C@@H]1C(=O)N2C(C(=O)[O-])=C(C[n+]3ccccc3)CS[C@H]12)c1csc(N)n1

Tested on: Providencia rettgeri
Assay: In vitro inhibitory activity against Proteus rettgeri C24
Format: functional
Outline: as §1

MIC [µg/mL] | SMILES
0.008 (≈ 0.0219 µM) | CO/N=C(\C(=O)N[C@@H]1C(=O)N2C(C(=O)O)=CCC[C@H]12)c1csc(N)n1
128 (≈ 387 µM) | CC1=C(C(=O)O)N2C(=O)[C@@H](NC(=O)COc3ccccc3)[C@H]2CC1
0.008 (≈ 0.0209 µM) | CO/N=C(\C(=O)N[C@@H]1C(=O)N2C(C(=O)O)=CCS[C@H]12)c1csc(N)n1 [CEFTIZOXIME]
0.03 (≈ 0.0632 µM) | CO/N=C(\C(=O)N[C@@H]1C(=O)N2C(C(=O)[O-])=C(C[n+]3ccccc3)CS[C@H]12)c1csc(N)n1

Tested on: Klebsiella pneumoniae
Assay: In vitro inhibitory activity against Klebsiella X26
Format: functional
Outline: as §1

MIC [µg/mL] | SMILES
0.008 (≈ 0.0219 µM) | CO/N=C(\C(=O)N[C@@H]1C(=O)N2C(C(=O)O)=CCC[C@H]12)c1csc(N)n1
32 (≈ 96.9 µM) | CC1=C(C(=O)O)N2C(=O)[C@@H](NC(=O)COc3ccccc3)[C@H]2CC1
0.008 (≈ 0.0209 µM) | CO/N=C(\C(=O)N[C@@H]1C(=O)N2C(C(=O)O)=CCS[C@H]12)c1csc(N)n1 [CEFTIZOXIME]
0.03 (≈ 0.0632 µM) | CO/N=C(\C(=O)N[C@@H]1C(=O)N2C(C(=O)[O-])=C(C[n+]3ccccc3)CS[C@H]12)c1csc(N)n1

Tested on: Pseudomonas aeruginosa
Assay: In vitro inhibitory activity against Pseudomonas aeruginosa X258
Format: functional
Outline: as §1

MIC [µg/mL] | SMILES
32 (≈ 87.6 µM) | CO/N=C(\C(=O)N[C@@H]1C(=O)N2C(C(=O)O)=CCC[C@H]12)c1csc(N)n1
128 (≈ 387 µM) | CC1=C(C(=O)O)N2C(=O)[C@@H](NC(=O)COc3ccccc3)[C@H]2CC1
32 (≈ 83.5 µM) | CO/N=C(\C(=O)N[C@@H]1C(=O)N2C(C(=O)O)=CCS[C@H]12)c1csc(N)n1 [CEFTIZOXIME]
2 (≈ 4.21 µM) | CO/N=C(\C(=O)N[C@@H]1C(=O)N2C(C(=O)[O-])=C(C[n+]3ccccc3)CS[C@H]12)c1csc(N)n1

Tested on: Staphylococcus aureus
Assay: In vitro inhibitory activity against Staphylococcus aureus X1.1
Format: functional
Outline: as §1

MIC [µg/mL] | SMILES
16 (≈ 43.8 µM) | CO/N=C(\C(=O)N[C@@H]1C(=O)N2C(C(=O)O)=CCC[C@H]12)c1csc(N)n1
4 (≈ 12.1 µM) | CC1=C(C(=O)O)N2C(=O)[C@@H](NC(=O)COc3ccccc3)[C@H]2CC1
4 (≈ 10.4 µM) | CO/N=C(\C(=O)N[C@@H]1C(=O)N2C(C(=O)O)=CCS[C@H]12)c1csc(N)n1 [CEFTIZOXIME]
1 (≈ 2.11 µM) | CO/N=C(\C(=O)N[C@@H]1C(=O)N2C(C(=O)[O-])=C(C[n+]3ccccc3)CS[C@H]12)c1csc(N)n1

Tested on: Streptococcus pyogenes
Assay: In vitro inhibitory activity against Streptococcus pyogenes Park
Format: functional
Outline: as §1

MIC [µg/mL] | SMILES
0.015 (≈ 0.0411 µM) | CO/N=C(\C(=O)N[C@@H]1C(=O)N2C(C(=O)O)=CCC[C@H]12)c1csc(N)n1
1 (≈ 3.03 µM) | CC1=C(C(=O)O)N2C(=O)[C@@H](NC(=O)COc3ccccc3)[C@H]2CC1
0.015 (≈ 0.0391 µM) | CO/N=C(\C(=O)N[C@@H]1C(=O)N2C(C(=O)O)=CCS[C@H]12)c1csc(N)n1 [CEFTIZOXIME]
0.03 (≈ 0.0632 µM) | CO/N=C(\C(=O)N[C@@H]1C(=O)N2C(C(=O)[O-])=C(C[n+]3ccccc3)CS[C@H]12)c1csc(N)n1
